Assay results pooled from the literature.
Compare with care: the assays were run in different laboratories.
EGFR L858R/T790M: Epidermal growth factor receptor (EGFR, Homo sapiens, UniProt P00533, L858R/T790M)
EGFR L858R: Epidermal growth factor receptor (EGFR, Homo sapiens, UniProt P00533, L858R)
EGFR: Epidermal growth factor receptor (EGFR, Homo sapiens, UniProt P00533)
EGFR G719C: Epidermal growth factor receptor (EGFR, Homo sapiens, UniProt P00533, G719C)
EGFR T790M: Epidermal growth factor receptor (EGFR, Homo sapiens, UniProt P00533, T790M)
EGFR del752-759: Epidermal growth factor receptor (EGFR, Homo sapiens, UniProt P00533, del752-759)

CN(CCCC(F)(F)F)c1nccc(-c2cnn3ncccc23)n1
remaining binding (Epidermal growth factor receptor (EGFR, Homo sapiens, UniProt P00533, L861Q); binding; 1 µM): 73%

C=CC(=O)Nc1cccc(Oc2nc(Nc3ccc(N4CCN(C)CC4)cc3)nc3ccsc23)c1
inhibition (EGFR L858R/T790M; enzyme activity, inhibitor, ELISA; 0.1 µM): 98.4%

CSc1cccnc1N1CCN(Cc2nc3ccccc3[nH]2)CC1
remaining binding (EGFR L858R; cell-free assay, competition with immobilised ligand; 1 µM): 100%

O=C1Nc2ccc(Cl)cc2C1=Cc1cc(Cl)c(O)c(Cl)c1
remaining signal (EGFR; cell-free assay; 0.5 µM): 93.5%

CCC(=O)Nc1cc(Nc2nc(N3CCc4sccc4C3)c3cccnc3n2)c(OC)cc1N1CCN(CC)CC1
inhibition (EGFR L858R/T790M; enzyme activity, inhibitor, ELISA; 0.1 µM): 19.2%

Cc1ccc(NC(=O)c2ccc(CN3CCN(C)CC3)cc2)cc1Nc1nc(-c2cccnc2)cs1
remaining signal (EGFR; cell-free assay; 0.5 µM): 99.6%

COc1cc2ncnc(Nc3ccc(Oc4ccccc4)cc3C)c2cc1OC
inhibition (EGFR; enzyme activity, inhibitor; 1 µM): 89%

CN(c1nccc(-c2cnn3ncccc23)n1)C1CC1
remaining binding (EGFR; binding; 1 µM): 100%

Cc1cnc(NC2CCOCC2)nc1-n1cnc(C(=O)NC(CN)c2cc(F)cc(Cl)c2)c1 (centres unmarked)
remaining activity (EGFR L858R; enzyme activity, inhibitor, radiometric; 1 µM): 112%

COc1cc2ncnc(Nc3ccc(Oc4ccccc4)c(C)c3C)c2cc1OC
inhibition (EGFR L858R; enzyme activity, inhibitor; 1 µM): 65%

O=C(Nc1cnn(-c2csc(C(=O)NC3COC3)c2)c1)Nc1c(F)cccc1Cl
remaining activity (EGFR; enzyme activity, inhibitor; 5 µM): 89.4%

Cc1nc(Cc2cccc(C(F)(F)F)c2)sc1-c1ccc(C(N)=O)nc1
remaining binding (EGFR G719C; cell-free assay, competition with immobilised ligand; 1 µM): 94%

CN(C)c1nccc(-c2cnc3ncccn23)n1
remaining binding (EGFR L858R; binding; 1 µM): 89%

Cc1ccc(C(=O)Nc2ccc(CN3CCN(C)CC3)c(C(F)(F)F)c2)cc1C#Cc1cnc2cccnn12
remaining signal (EGFR T790M; cell-free assay; 23.5 nM): 94%

Cc1ccc(NC(=O)c2ccc(C)c(C(F)(F)F)c2)cc1C#Cc1nn(C2CCC(O)CC2)c2ncnc(N)c12 (centres unmarked)
remaining signal (EGFR L858R; cell-free assay; 10 µM): 21%

CCOC(=O)c1cc2cc(-c3cc(C(=O)NCc4ccc(C(=O)O)cc4)nn3C)ccc2[nH]1
remaining binding (Epidermal growth factor receptor (EGFR, Homo sapiens, UniProt P00533, del746-750); cell-free assay, competition with immobilised ligand; 0.1 µM): 100%

COc1cc(Cl)c(C(=O)N[C@@H](CN[C@H]2CC[C@@H](N)CC2)Cc2ccc(C#N)cc2)cc1-c1ccc(CN[C@H](C)c2ccc(C)cc2)o1
remaining activity (EGFR; enzyme activity, inhibitor; 1 µM): 103%

CNCc1ccccc1-c1csc([C@H](C)Nc2nc(C)nc3cc(OC)c(OC)cc23)c1
remaining binding (EGFR L858R/T790M; cell-free assay, competition with immobilised ligand; 1 µM): 87%

CCC(=O)Nc1cc(Nc2nc(N3CCc4sccc4C3)c3cccnc3n2)c(OC)cc1N1CCSCC1
inhibition (EGFR L858R/T790M; enzyme activity, inhibitor, ELISA; 0.1 µM): 28.8%

Cc1cc(NC(=O)c2cccc3cc(-c4cccc5[nH]nc(N)c45)ccc23)ccc1F
activity vs control (EGFR L858R; enzyme activity, inhibitor; 0.1 µM): 112%

NS(=O)(=O)c1cc(NC(=O)Cc2ccccc2)ccc1Oc1cccc(Cl)c1
remaining binding (EGFR G719C; cell-free assay, competition with immobilised ligand; 1 µM): 63%

C[C@H]1CCN(c2nccc(-c3cnn4ncccc34)n2)C1
remaining binding (EGFR T790M; binding; 1 µM): 76%

COc1cc(-c2cc(-c3ccc(N4CCNCC4)cc3)cnc2N)cc(OC)c1OC
inhibition (EGFR L858R; enzyme activity, inhibitor; 0.1 µM): 26%

COc1cc(-c2cn(C3CCc4c(F)cccc4N(CC(F)(F)F)C3=O)nn2)ccc1-n1cnc(C)c1 (centres unmarked)
remaining binding (Epidermal growth factor receptor (EGFR, Homo sapiens, UniProt P00533, A750P/del747-749); cell-free assay, competition with immobilised ligand; 1 µM): 100%

Nc1ncnc2occ(-c3ccc(NC(=O)Nc4cc(C(F)(F)F)ccc4F)cc3)c12
remaining signal (EGFR G719C; cell-free assay; 20 µM): 4.2%

CCC(=O)Nc1cc(Nc2nc(N3CCc4sccc4C3)c3cccnc3n2)c(OC)cc1N1CCC(N(C)C)CC1
inhibition (EGFR L858R/T790M; enzyme activity, inhibitor, ELISA; 0.1 µM): 22.5%

CC/C(=N\NC(=O)NCc1cccc(O)c1)c1ccc(O)c(C)c1O
inhibition (EGFR; enzyme activity, inhibitor; 0.1 µM): 4.5%

CC(C)[C@@H]1NC(=O)[C@H](CCCNC(=N)N)NC(=O)[C@H](Cc2ccc(O)cc2)NC(=O)[C@H](C(C)C)NC(=O)[C@H](C(C)C)NC(=O)[C@H](CCCNC(=N)N)NC(=O)[C@H](CC(=O)O)NC(=O)[C@H](CC(=O)O)NC(=O)[C@H](C)NC(=O)[C@H](Cc2ccc(O)cc2)NC(=O)[C@H](Cc2ccc(O)cc2)NC(=O)[C@H](Cc2ccccc2)NC(=O)[C@@H](Cc2ccc(O)cc2)NC(=O)CSC[C@@H](C(=O)NCC(N)=O)NC(=O)CC(c2ccccc2)NC1=O (some centres unmarked)
kon (EGFR; binding, SPR): 40200 M⁻¹ s⁻¹

Cc1c(NC(=O)c2cc(C(N)=O)nc3cc(F)ccc23)c(C(F)(F)F)nn1Cc1ccc(C#N)cc1
remaining binding (EGFR del752-759; cell-free assay, competition with immobilised ligand; 1 µM): 79%

CC(C)(C)c1nc(-c2cccc(NS(=O)(=O)c3c(F)cccc3F)c2F)c(-c2ccnc(N)n2)s1
remaining activity (EGFR; enzyme activity, inhibitor, radiometric; 1 µM): 119%

CCOc1cc2ncnc(Nc3cccc(Br)c3)c2cc1OCC
remaining signal (EGFR; cell-free assay; 0.5 µM): 2.02%

O=C(Nc1cccnn1)N1CCC(=Cc2cccc(Oc3ccc(C(F)(F)F)cn3)c2)CC1
remaining binding (EGFR L858R/T790M; cell-free assay, competition with immobilised ligand; 1 µM): 99%

COc1ccc(COc2ccc(Cc3cnc(N)nc3N)cc2OC)cc1
remaining signal (EGFR; cell-free assay; 0.5 µM): 96.9%

N[C@H]1CCN(c2nccc(-c3cnn4ncccc34)n2)C1
remaining binding (EGFR del752-759; binding; 1 µM): 88%

CC(C)[C@@H]1NC(=O)[C@H](CCCNC(=N)N)NC(=O)[C@H](Cc2ccc(O)cc2)NC(=O)[C@H](C(C)C)NC(=O)[C@H](C(C)C)NC(=O)[C@H](CCCNC(=N)N)NC(=O)[C@H](CC(=O)O)NC(=O)[C@H](CC(=O)O)NC(=O)CCNC(=O)[C@H](Cc2ccc(O)cc2)NC(=O)[C@H](Cc2ccc(O)cc2)NC(=O)[C@H](Cc2ccccc2)NC(=O)[C@@H](Cc2ccc(O)cc2)NC(=O)CSC[C@@H](C(=O)NCC(N)=O)NC(=O)CCNC1=O
kon (EGFR; binding, SPR): 258000 M⁻¹ s⁻¹
